Bioassay records (PubChem)
MrgX1 ag: agonists of human MrgX1 receptor, primary screen, HEK293 cells, Fluo-4 calcium flux; Fluo-4 calcium fluorescence, agonist mode; hits give high values; B-score at 10 µM; 310,000 tested, 0.44% active;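 active means calcium response B-score plate-corrected fluorescence ratio at least 3 library SD, with starting fluorescence B-score inside 5 SD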
Target sequence (Q96LB2 whole entry, looked up): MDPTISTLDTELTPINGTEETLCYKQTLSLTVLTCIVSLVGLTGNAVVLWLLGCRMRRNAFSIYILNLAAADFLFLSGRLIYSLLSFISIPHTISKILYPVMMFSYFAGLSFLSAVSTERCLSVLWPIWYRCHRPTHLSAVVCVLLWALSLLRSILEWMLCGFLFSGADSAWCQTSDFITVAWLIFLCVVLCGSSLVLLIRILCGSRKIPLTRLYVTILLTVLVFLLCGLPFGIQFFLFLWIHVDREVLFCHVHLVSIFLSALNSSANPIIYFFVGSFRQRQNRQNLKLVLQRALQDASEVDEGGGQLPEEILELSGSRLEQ
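times = overnight plating, then 30 min 37 °C plus 30 min room-temperature dye loading | assay system = stable human MrgX1 HEK293 cell line | input = fifteen thousand cells per well | signal = kinetic calcium dye fluorescence, Fluo-4 NW | dosing = compound delivered in addition one of three | read-out = B-scored fluorescence response ratio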
RGS4 act: RGS4 potentiators or activators, primary screen, cell-based, HEK293 M3R inducible RGS4, calcium flux | carbachol calcium flux Fluo4; hits give low values | AID 463111, 2010 | 310,000 tested, 0.92% active | B-score at 10 µM;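 active means B-score of the integrated calcium signal more than 4 SD below the library mean, with starting fluorescence not abnormally high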;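 further: negative B-score means reduced calcium response which marks RGS4 activation or potentiation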
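Material: M3R-expressing HEK293 line, RGS4 induced by doxycycline | Schedule: Overnight RGS4 induction, 30 min dye load 37 °C, 20 min compound RT | Measured by: Fluo4 fluorescence kinetic imaging of calcium | Read-out: Integrated calcium ratio converted to B score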
RGS4 inh: RGS4 inhibitors, primary screen, cell-based, HEK293 M3R inducible RGS4, calcium flux | B-score at 10 µM | 310,000 tested, 0.45% active | Fluo-4 calcium flux; hits give high values; triggered by carbachol at its EC20 | Regulator of G-protein signaling 4 (Homo sapiens), P49798;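 active means B-score, a plate-corrected calcium signal, over three deviations above library mean, with baseline fluorescence within five deviations of library mean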;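 further: RGS4 expression induced by doxycycline in cells with stable M3 receptor; B-score is computed from the integrated fluorescence ratio over baseline after carbachol; higher B-score means a larger calcium signal and so more RGS4 inhibition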
Target sequence (P49798 whole entry, looked up): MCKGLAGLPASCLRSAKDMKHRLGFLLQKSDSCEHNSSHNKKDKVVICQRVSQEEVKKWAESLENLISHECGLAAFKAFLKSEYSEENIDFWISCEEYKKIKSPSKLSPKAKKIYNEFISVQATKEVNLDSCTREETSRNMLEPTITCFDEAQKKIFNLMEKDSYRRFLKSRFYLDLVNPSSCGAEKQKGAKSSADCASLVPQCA
MrgX1 antagonist: antagonists of human MrgX1 receptor, primary screen, HEK293 cells, Fluo-4 calcium flux; BAM8-22 antagonism; hits give low values; AID 588676, 2011; B-score at 10 µM; Mas-related G-protein coupled receptor member X1 (Homo sapiens), Q96LB2; 310,000 tested, 1.3% active;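 active means calcium-response B-score plate-corrected more than 3 library SD below zero, starting fluorescence within 5 deviations, no agonist response on first addition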;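 further: peak minus trough fluorescence over baseline after final BAM8-22 challenge near maximal dose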
MrgX1 PAM: positive allosteric modulators of MrgX1, primary screen, HEK293 cells, Fluo-4 calcium flux | Mas-related G-protein coupled receptor member X1 (Homo sapiens), Q96LB2 | AID 588675, 2011 | FDSS; hits give high values | 310,000 tested, 0.63% active | B-score at 10 µM;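 active means plate-corrected calcium response at least 3 library SD above typical, normal starting fluorescence, not activating the receptor alone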;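 further: compound read alongside a low EC10 to EC30 dose of BAM8-22 agonist; peak minus trough fluorescence over baseline measured at the second addition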
The depositor's hits bear a star; i = inactive; . = not tested or not shown. The list is not random: actives were taken first. Their share in the collection is about 3.5%.

SMILES | MrgX1 ag | RGS4 act | RGS4 inh | MrgX1 antagonist | MrgX1 PAM
CN(C)S(=O)(=O)N1CCC(Oc2cccc(C(=O)NCCC3=CCCCC3)c2)CC1 | i | i | i | -4.54* | i
COc1cc(CNCc2cccs2)ccc1OCc1ccccc1 | i | -7.09* | i | i | i
COc1ccc(S(=O)(=O)Nc2cccc(-c3ccc(N4CCCCCC4)nn3)c2)c(OC)c1 | i | i | i | i | i
Cc1c(NC(=S)NC(=O)c2cccc(Cl)c2)c(=O)n(-c2ccccc2)n1C | i | i | i | i | i
NC(=O)c1ccc(N2CCCCCC2)c([N+](=O)[O-])c1 | i | i | i | -5.65* | i
CC(C)(C)S(=O)(=O)c1cnc(N2CCOCC2)nc1N | i | i | i | i | i
CCOP(=O)(c1ccccc1)c1nc(-c2ccc(F)cc2)oc1N1CCCCC1 (stereo unspecified) | 37.8* | i | i | i | i
COc1ccc(NS(=O)(=O)c2cc(NC(=O)[C@@H](NC(=O)c3ccccc3)C(C)C)ccc2C)cc1 | i | i | i | i | i
CC(C)CCn1c(COc2ccccc2)n[nH]c1=S | i | -7.12* | i | i | i
CCCCCCCC(=O)NNC(=O)Cc1ccccc1 | i | i | i | -6.9* | i
COc1ccccc1N1CCN(C2CCN(C3CCC(c4ccccc4)CC3)CC2)CC1 (stereo unspecified) | i | i | i | i | 9.05*
N=c1n(Cc2ccc(Cl)cc2)c2ccccc2n1CC(O)COc1ccccc1 (stereo unspecified) | i | i | i | i | i
O=C(Oc1ccc(Cl)c2cccnc12)N1CCOCC1 | i | i | i | i | i
Cc1nnc2ccc(-c3cccc(NS(=O)(=O)c4ccccc4Cl)c3)nn12 | i | i | i | i | i
COc1ccc(C/C(N)=N/O)cc1 | i | i | i | -8.33* | i
COc1ccc(C=O)cc1Cn1cnc2c(cnn2C)c1=O | i | i | i | i | i
CCS(=O)(=O)N1N=C(c2cccc(NS(C)(=O)=O)c2)CC1c1ccccc1 (stereo unspecified) | i | i | i | -5.49* | i
Cn1cc(/C=C(\C(=O)O)C(C(=O)O)=C2CCCCC2)c2ccccc21 | i | i | i | -4.79* | i
O=C(Oc1ccccc1Cl)C1CCN(C(=O)c2ccc(F)cc2)CC1 | i | i | i | i | i
CC(=O)Nc1ccc(S(=O)(=O)Nc2cc(-c3ccccc3)nn2C)cc1 | i | i | i | i | i
O=[N+]([O-])c1ccc(N/N=C/C=C/c2ccco2)cc1 | i | -7.36* | i | -10.4* | i
O=C(NC1CCCCC1)N1CCN(C(=O)c2ccco2)CC1 | i | i | i | i | i
O=C(C[n+]1cc(-c2ccc(Cl)cc2)n2c1CCC2)N1c2ccccc2Sc2ccccc21 | i | -7.6* | i | i | i
COc1ccccc1NS(=O)(=O)c1ccc(C)c(C(N)=O)c1 | i | i | i | i | i
CN1C(C(=O)NCc2cccc(C(F)(F)F)c2)CC2Cn3c(nc4cc5ccccc5cc43)C21 (stereo unspecified) | i | i | i | i | i
SMILES | MrgX1 ag | RGS4 act | RGS4 inh | MrgX1 antagonist | MrgX1 PAM
CCOc1ccc(C(C)=O)cc1N1C(=O)C2C3C=CC(O3)C2C1=O (stereo unspecified) | 31.5* | i | i | i | i
Cc1ccc(S(=O)(=O)N2CCCC(C(=O)NCCc3ccc(S(N)(=O)=O)cc3)C2)cc1 (stereo unspecified) | i | i | i | i | i
Cc1ccc(-c2csc(=Nc3cccnc3)n2CCCN2CCCC2=O)cc1C | i | i | i | i | i
O=[N+]([O-])c1cc([N+](=O)[O-])c(Oc2c(F)ccc(F)c2F)cc1NN1CCCCC1 | i | -7.17* | i | i | i
CCC(=O)N1CC2(CC(c3cccc(NC(=O)COc4ccc(Cl)cc4)c3)=NO2)C[C@@H]1C(N)=O (stereo partly specified) | . | i | i | . | .
CCN(CC)CCCN(C(=O)c1ccc(Br)cc1)c1nc(-c2ccc(OC)cc2)cs1 | i | i | i | i | i
COc1ccc(CCN(C)C2CCCN(C(=O)c3sccc3C)C2)cc1OC (stereo unspecified) | i | i | i | i | i
CCCCCCCCCCn1c2c(c(=N)c3c1CCC3)CCC2 | i | -8.74* | i | -6.17* | i
CCNC(=S)N/N=C/c1ccc(OCc2ccc(C(=O)OC)cc2)cc1 | i | i | i | -4.68* | i
Cc1ccc(C(=O)/C=C/c2ccccc2)o1 | 27.6* | i | i | i | i
O=C(CCN1CCC(c2ccc(Cl)s2)=N1)c1ccc(Cl)s1 | i | i | i | -4.87* | i
COc1ccc2c(c1)CCCN2S(=O)(=O)c1ccc(Cl)cc1 | i | i | i | i | i
Cc1nn2c(-c3cccnc3)ccnc2c1-c1ccccc1 | i | i | i | i | i
Cc1ccccc1C(=O)Nc1cccc(C(=O)Nc2ccccc2C(=O)O)c1 | i | i | i | i | i
Cc1cccc(N=Nc2c(N)n[nH]c2-c2ccc(Cl)cc2)c1 | i | i | i | i | i
O=C(CSCc1ccccc1)N/N=C/c1ccccc1OCc1ccccc1 | i | i | i | -5.42* | i
COC(=O)c1ccc(NC2(C#N)C(=O)Nc3ccccc32)cc1 (stereo unspecified) | i | i | i | i | i
COC(=O)c1ccc(CC(=O)c2nc3ccccc3s2)cc1 | i | i | i | i | i
CC(C(=O)NCCc1ccccc1)N1c2cccc3cccc(c23)S1(=O)=O (stereo unspecified) | i | i | i | i | i
Nc1c(C(=O)C2CC2)sc2nc(-c3ccccc3)cc(C(F)(F)F)c12 | i | -9.35* | i | i | i
COc1cccc2sc(N(CCN(C)C)C(=O)c3ccc4c(c3)CCCC4)nc12 | i | i | i | i | 6.68*
